Published values gathered from unrelated publications.
Each line is one published result; the experiments were not run side by side.
Target: Mitogen-activated protein kinase kinase kinase kinase 3 (MAP4K3, Homo sapiens, UniProt Q8IVH8)
Sequence (Q8IVH8 1-894, as in one of the studies): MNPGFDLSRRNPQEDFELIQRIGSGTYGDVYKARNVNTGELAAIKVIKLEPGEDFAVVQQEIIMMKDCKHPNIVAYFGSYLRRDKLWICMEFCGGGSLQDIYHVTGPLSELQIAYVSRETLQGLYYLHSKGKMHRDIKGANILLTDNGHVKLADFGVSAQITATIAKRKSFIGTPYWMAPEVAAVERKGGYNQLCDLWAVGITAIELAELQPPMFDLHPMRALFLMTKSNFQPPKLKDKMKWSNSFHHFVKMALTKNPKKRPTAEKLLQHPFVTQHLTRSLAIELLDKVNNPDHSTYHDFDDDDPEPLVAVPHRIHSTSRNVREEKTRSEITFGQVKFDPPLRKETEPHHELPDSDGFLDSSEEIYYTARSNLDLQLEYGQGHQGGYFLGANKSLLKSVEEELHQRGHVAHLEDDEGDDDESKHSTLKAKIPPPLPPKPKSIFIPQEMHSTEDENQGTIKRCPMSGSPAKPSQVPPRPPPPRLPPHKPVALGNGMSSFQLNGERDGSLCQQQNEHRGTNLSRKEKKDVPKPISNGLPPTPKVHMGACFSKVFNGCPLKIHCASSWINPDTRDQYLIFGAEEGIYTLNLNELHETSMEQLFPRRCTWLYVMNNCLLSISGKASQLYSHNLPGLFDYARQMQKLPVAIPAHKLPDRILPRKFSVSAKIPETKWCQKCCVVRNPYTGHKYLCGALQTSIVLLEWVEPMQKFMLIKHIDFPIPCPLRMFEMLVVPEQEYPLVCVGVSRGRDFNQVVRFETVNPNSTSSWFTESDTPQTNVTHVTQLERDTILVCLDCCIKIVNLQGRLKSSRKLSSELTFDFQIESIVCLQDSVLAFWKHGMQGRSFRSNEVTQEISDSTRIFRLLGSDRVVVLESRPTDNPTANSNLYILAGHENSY

Compound | read-out | technique | tested at | remaining binding [%]
O=C(NCC1CCOCC1)c1n[nH]cc1NC(=O)c1c(F)cccc1F | binding | competition with immobilised ligand | 1 µM | 82
CN([C@@H]1CCc2c(CC(=O)O)c3cc(S(C)(=O)=O)ccc3n2C1)S(=O)(=O)c1ccc(F)cc1 | cell-free assay | competition with immobilised ligand | 1 µM | 100
O=C(c1ccc(Nc2ncc(Cl)c(-c3cc4ccccc4s3)n2)cc1)N1CCC(N2CCCC2)CC1 | binding | competition with immobilised ligand | 1 µM | 40
NS(=O)(=O)c1cc(NC(=O)Cc2ccccc2)ccc1Oc1cccc(Cl)c1 | cell-free assay | competition with immobilised ligand | 1 µM | 100
FC(F)(F)Oc1cccc(-c2cnc3ccc(-c4ccncc4)nn23)c1 | cell-free assay | competition with immobilised ligand | 5 µM | 86
Cc1c(C(=O)O)cc(-c2ccc(C3CCNCC3)cc2)c2ccc(-c3ccc(C(F)(F)F)cc3)cc12 | binding | competition with immobilised ligand | 1 µM | 100
COc1ccnn2ncc(-c3ccnc(N(C)C)n3)c12 | binding |  | 1 µM | 100
CC(C)(O)c1cncc(-c2nc3ccc(F)cc3n2C2CC2)c1 | cell-free assay | competition with immobilised ligand | 1 µM | 100
CN(C)c1ncc(F)c(-c2cnn3ncccc23)n1 | binding |  | 1 µM | 100
O=C(Nc1cccnn1)N1CCC(=Cc2cccc(Oc3ccc(C(F)(F)F)cn3)c2)CC1 | cell-free assay | competition with immobilised ligand | 1 µM | 100
C[C@H]1CCN(c2nccc(-c3cnn4ncccc34)n2)C1 | binding |  | 1 µM | 100
CNC(=O)[C@@H]1CC[C@@H](n2c(-c3ccc4cnccc4c3)nc3ccc(C(=O)NCc4cccc(C(N)=O)c4)cc32)C1 | binding | competition with immobilised ligand | 1 µM | 100
O=C(c1ccc(Nc2ncc(Cl)c(-c3ccc(Cl)s3)n2)cc1)N1CCC(N2CCCC2)CC1 | binding | competition with immobilised ligand | 1 µM | 50
COc1cnc(Nc2cccc(S(N)(=O)=O)c2)nc1N1CCN(c2ccccc2)CC1 | binding | competition with immobilised ligand | 1 µM | 98
CN(C)c1nccc(-c2cnc3ncccn23)n1 | binding |  | 1 µM | 100
Nc1ncc2c(n1)-c1c([nH]c3ccc(C#CC4CC4)cc13)CCCC2 | binding | competition with immobilised ligand | 1 µM | 87
N[C@H]1CCN(c2nccc(-c3cnn4ncccc34)n2)C1 | binding |  | 1 µM | 100
Cc1cnc(Nc2ccc(C(=O)N3CCC(N4CCCC4)CC3)cc2)nc1-c1cc2ccccc2s1 | binding | competition with immobilised ligand | 1 µM | 50
Cc1cnn2ncc(-c3ccnc(N(C)C)n3)c2c1 | binding |  | 1 µM | 100
CC1=C(C#N)[C@@H](c2ccc3[nH]nc(C)c3c2)C(C#N)=C(c2ccc(Cl)cc2)N1 | cell-free assay | competition with immobilised ligand | 1 µM | 100
